Test results published in ChEMBL document CHEMBL1137302 (J Med Chem, 2006).
Active and inactive are the calls of the source. The rule behind the calls is not given here.

Assays:
[1] = target: T1, D(4) dopamine receptor (Homo sapiens, UniProt P21917); assay: Agonist activity at human D4.4 receptor in HEK293 cells coexpressing G-alpha-qo5 by FLIPR; type: functional, cell-based
T1 sequence (P21917 whole entry): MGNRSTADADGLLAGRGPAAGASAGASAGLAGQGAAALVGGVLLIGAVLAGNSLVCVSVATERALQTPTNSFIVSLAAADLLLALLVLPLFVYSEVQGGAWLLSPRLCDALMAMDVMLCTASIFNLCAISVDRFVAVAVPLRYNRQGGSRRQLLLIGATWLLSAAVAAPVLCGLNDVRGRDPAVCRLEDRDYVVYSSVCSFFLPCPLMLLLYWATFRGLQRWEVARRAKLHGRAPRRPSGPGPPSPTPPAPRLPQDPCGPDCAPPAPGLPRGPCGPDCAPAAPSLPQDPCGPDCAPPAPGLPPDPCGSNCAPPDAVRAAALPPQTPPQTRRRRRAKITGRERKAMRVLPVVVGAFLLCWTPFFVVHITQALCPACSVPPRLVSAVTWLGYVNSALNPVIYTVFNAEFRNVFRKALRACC

[2] = Agonist activity at ferret D4 receptor in HEK293 cells coexpressing G-alpha-qo5 by FLIPR relative to dopamine; type: functional, Mustela putorius furo
[3] = Agonist activity at ferret D4 receptor in HEK293 cells coexpressing G-alpha-qo5 by FLIPR; type: functional, cell-based, Mustela putorius furo; settings: Mustela putorius
Method in brief: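 HEK cells cotransfected with ferret D4 receptor and chimeric G protein Gqo5, with receptor activation read as a calcium flux signal on FLIPR. EC50 is the concentration giving half-maximal activation.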

[4] = system: Rattus norvegicus; assay: Proerectile activity in rat measured as incidence of penile erection at 0.1 umol/kg, sc; type: functional
Method in brief: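 Conscious male rats were given a single subcutaneous injection and observed for penile erections over the following 60 min. The read-out was the incidence of erections, expressed as % of animals ± SEM (n = 12–32 animals per group), with significance tested against controls. The value is the maximal incidence at the maximally effective dose.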

[5] = target: T2, D(4) dopamine receptor (Homo sapiens) (UniProt P21917); assay: Activity at human D4.4 receptor in HEK293 cells co-expressing Galphaqo5 by FLIPR; type: functional, cell-based
T2 sequence (whole entry): T1 sequence (P21917 whole entry)

[6] = target: T2, D(4) dopamine receptor (Homo sapiens); assay: Agonist activity at human D4.4 receptor in HEK293 cells coexpressing G-alpha-qo5 by FLIPR with relative to dopamine upto 10 uM; type: functional, cell-based
[7] = Half life in Sprague-Dawley rat at 1 mg/kg, sc; type: ADME, organism-based; set-up: dose 1 mg/kg, route subcutaneous; settings: in vivo
Method in brief: (§1)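 Single 1 mg/kg dose given iv, sc or orally to Sprague-Dawley rats, dogs and monkeys; plasma concentrations followed over time (mean ± SEM, n = 3). Cmax, AUC, half-life, clearance and bioavailability calculated from the curves.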

[8] = target: T1, D(4) dopamine receptor; assay: Displacement of [3H]A369508 from human D4 receptor expressed in HEK293 cell membrane; type: cell membranes
[9] = Bioavailability in Sprague-Dawley rat at 1 mg/kg, sc; type: ADME, organism-based; settings: in vivo; method in brief: as §1
[10] = Bioavailability in Sprague-Dawley rat at 1 mg/kg, po; type: ADME, organism-based; settings: in vivo; method in brief: as §1
[11] = target: T3, D(2) dopamine receptor (Homo sapiens, UniProt P14416); assay: Binding affinity to human D2S receptor
T3 sequence (P14416 whole entry): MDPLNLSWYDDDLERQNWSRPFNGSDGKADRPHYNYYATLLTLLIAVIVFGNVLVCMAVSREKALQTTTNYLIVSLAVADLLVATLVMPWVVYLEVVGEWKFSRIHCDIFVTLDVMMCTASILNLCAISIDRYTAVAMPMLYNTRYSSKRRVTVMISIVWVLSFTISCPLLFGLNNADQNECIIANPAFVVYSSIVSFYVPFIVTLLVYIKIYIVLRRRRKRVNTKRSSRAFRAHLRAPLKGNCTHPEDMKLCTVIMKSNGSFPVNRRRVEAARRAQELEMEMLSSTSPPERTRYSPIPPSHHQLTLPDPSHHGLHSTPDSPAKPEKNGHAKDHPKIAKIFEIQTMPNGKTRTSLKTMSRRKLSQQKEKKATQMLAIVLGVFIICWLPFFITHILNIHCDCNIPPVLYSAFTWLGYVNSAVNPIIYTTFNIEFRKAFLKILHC

[12] = species: Mustela putorius furo; assay: Induction of emesis in ferret; type: functional, organism-based
[13] = target: T3, D(2) dopamine receptor; assay: Agonist activity at human D2 receptor in HEK293 cells coexpressing G-alpha-qo5 by FLIPR relative to dopamine upto 10 uM; type: functional, cell-based
Method in brief: (§2)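 Ca2+ flux by FLIPR in HEK cells cotransfected with the D2 receptor (human, ferret or rat) plus chimeric G protein Gqo5.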

[14] = target: D(2) dopamine receptor (Rattus norvegicus) (UniProt P61169); assay: Agonist activity at rat D2 receptor in HEK293 cells coexpressing G-alpha-qo5 by FLIPR relative to dopamine upto 10 uM; type: functional, cell-based; method in brief: as §2
Sequence of D(2) dopamine receptor (Rattus norvegicus) (P61169 whole entry): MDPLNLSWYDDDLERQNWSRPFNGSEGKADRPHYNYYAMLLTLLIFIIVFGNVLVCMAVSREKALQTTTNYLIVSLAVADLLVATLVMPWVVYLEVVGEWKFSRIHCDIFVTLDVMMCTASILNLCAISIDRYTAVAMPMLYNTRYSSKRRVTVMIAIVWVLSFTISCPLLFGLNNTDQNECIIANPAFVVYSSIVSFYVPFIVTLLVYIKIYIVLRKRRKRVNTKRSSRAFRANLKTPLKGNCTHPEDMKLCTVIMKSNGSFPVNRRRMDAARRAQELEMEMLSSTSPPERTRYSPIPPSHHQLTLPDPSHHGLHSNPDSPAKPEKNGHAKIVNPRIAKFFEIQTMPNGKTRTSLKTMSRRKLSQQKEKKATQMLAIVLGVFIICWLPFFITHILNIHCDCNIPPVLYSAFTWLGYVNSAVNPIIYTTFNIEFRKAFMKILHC

[15] = target: D(3) dopamine receptor (Homo sapiens) (UniProt P35462); assay: Agonist activity at human D3 receptor in HEK293 cells coexpressing G-alpha-qo5 by FLIPR upto 10 uM; type: functional, cell-based
Sequence of D(3) dopamine receptor (Homo sapiens) (P35462 whole entry): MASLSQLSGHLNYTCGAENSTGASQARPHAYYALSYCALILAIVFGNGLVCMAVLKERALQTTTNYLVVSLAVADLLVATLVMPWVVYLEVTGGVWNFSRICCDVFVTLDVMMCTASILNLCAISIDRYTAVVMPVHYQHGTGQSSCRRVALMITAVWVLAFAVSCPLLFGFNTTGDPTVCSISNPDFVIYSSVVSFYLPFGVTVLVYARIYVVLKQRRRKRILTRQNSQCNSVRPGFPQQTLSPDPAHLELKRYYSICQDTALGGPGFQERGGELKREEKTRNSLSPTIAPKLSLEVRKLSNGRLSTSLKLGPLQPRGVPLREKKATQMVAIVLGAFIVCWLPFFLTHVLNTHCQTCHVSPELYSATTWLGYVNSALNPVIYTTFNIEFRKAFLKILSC

[16] = target: T3, D(2) dopamine receptor; assay: Displacement of [125I]7-OH-PIPAT from human D2L receptor expressed in HEK293 cell membrane; type: cell membranes
[17] = target: T4, D(4) dopamine receptor (Rattus norvegicus, UniProt P30729); assay: Agonist activity at rat D4 receptor in HEK293 cells coexpressing G-alpha-qo5 by FLIPR; type: functional, cell-based
T4 sequence (P30729 whole entry): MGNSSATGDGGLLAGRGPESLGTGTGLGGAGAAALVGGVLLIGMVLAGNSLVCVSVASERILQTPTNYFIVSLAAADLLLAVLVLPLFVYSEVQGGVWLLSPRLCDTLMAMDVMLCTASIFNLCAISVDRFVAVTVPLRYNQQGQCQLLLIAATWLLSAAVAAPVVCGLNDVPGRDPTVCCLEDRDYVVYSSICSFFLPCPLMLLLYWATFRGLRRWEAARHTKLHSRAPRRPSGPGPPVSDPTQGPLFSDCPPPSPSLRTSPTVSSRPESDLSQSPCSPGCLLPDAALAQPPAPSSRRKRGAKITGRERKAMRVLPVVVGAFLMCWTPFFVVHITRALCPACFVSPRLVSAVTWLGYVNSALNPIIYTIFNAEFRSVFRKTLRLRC

[18] = species: Mustela putorius furo; assay: Induction of nausea in ferret; type: functional, organism-based
[19] = system: D(2) dopamine receptor (Mustela putorius furo); assay: Agonist activity at ferret D2 receptor in HEK293 cells coexpressing Galphaqo5 by FLIPR relative to dopamine upto 10 uM
[20] = target: T5, D(4) dopamine receptor (Rattus norvegicus) (UniProt P30729); assay: Agonist activity at rat D4 receptor in HEK293 cells co-expressing Galphaqo5 by FLIPR relative to dopamine; type: functional, cell-based
T5 sequence (whole entry): T4 sequence (P30729 whole entry)

[21] = target: T2, D(4) dopamine receptor (Homo sapiens); assay: Agonist activity at human D4.4 receptor in HEK293 cells coexpressing G-alpha-qo5 by FLIPR upto 10 uM; type: functional, cell-based

Row | EC50 [1] [nM] | Compound | further results
1 | 159 | COc1cc(C(=O)NCN2CCC(c3cccc[n+]3[O-])CC2)ccc1Cl | 
2 | 62 | O=C(CN1CCC(c2cccc[n+]2[O-])CC1)Nc1cccc(Cl)c1 | 
3 | 324 | CCOc1cccc(C(=O)NCN2CCC(c3cccc[n+]3[O-])CC2)c1 | 
4 | 63 | O=C(NCN1CCC(c2cccc[n+]2[O-])CC1)c1ccc(F)c(Cl)c1 | 
5 | 3150 | O=C(NCN1CCC(c2cccc[n+]2[O-])CC1)c1ccccn1 | 
6 | 346 | Cc1cccc(C)c1NC(=O)CN1CCC(c2cccc[n+]2[O-])CC1 | 
7 | 1290 | O=C(NCN1CCC(c2cccc[n+]2[O-])CC1)c1cnccc1Cl | 
8 | 160 | O=C(CN1CCC(c2cccc[n+]2[O-])CC1)Nc1cccc(F)c1 | 
9 | 85 | O=C(CN1CCC(c2cccc[n+]2[O-])CC1)Nc1ccc(F)cc1 | 
10 | 95 | CCc1cccc(NC(=O)CN2CCC(c3cccc[n+]3[O-])CC2)c1 | 
11 | 100 | CSc1cccc(NC(=O)CN2CCC(c3cccc[n+]3[O-])CC2)c1 | 
12 | 115 | O=C(NCN1CCC(c2cccc[n+]2[O-])CC1)c1ccc2ccccc2c1 | 
13 | 180 | O=C(CN1CCC(c2cccc[n+]2[O-])CC1)Nc1cccc(Cl)c1Cl | 
14 | 68 | C=Cc1cccc(C(=O)NCN2CCC(c3cccc[n+]3[O-])CC2)c1 | 
15 | 76 | O=C(CN1CCC(c2cccc[n+]2[O-])CC1)Nc1cccc(C(F)(F)F)c1 | 
16 | 45 | O=C(NCN1CCC(c2cccc[n+]2[O-])CC1)c1cc(Cl)cc(Cl)c1 | 
17 | 90 | Cc1cc(C)cc(C(=O)NCN2CCC(c3cccc[n+]3[O-])CC2)c1 | 
18 | 840 | N#Cc1cccc(C(=O)NCN2CCC(c3cccc[n+]3[O-])CC2)c1 | 
19 | 532 | O=C(NCN1CCC(c2cccc[n+]2[O-])CC1)c1ccccc1 | Activity ([5]; filed as partial agonist): Partial agonist
20 | 2460 | Cc1cc(C(=O)NCN2CCC(c3cccc[n+]3[O-])CC2)ccc1Cl | 
21 | 50 | Cc1cc(C(=O)NCN2CCC(c3cccc[n+]3[O-])CC2)ccc1F | 
22 | 555 | CC(C)Oc1cccc(NC(=O)CN2CCC(c3cccc[n+]3[O-])CC2)c1 | 
23 | 685 | COc1cccc(C(=O)NCN2CCC(c3cccc[n+]3[O-])CC2)c1C | 
24 | 170 | O=C(NCN1CCC(c2cccc[n+]2[O-])CC1)c1ccc(OC(F)(F)F)c(Cl)c1 | 
25 | 38 | Cc1ccc(C(=O)NCN2CCC(c3cccc[n+]3[O-])CC2)cc1C | 
26 | 270 | O=C(CN1CCC(c2cccc[n+]2[O-])CC1)Nc1ccccc1F | 
27 | 85 | Cc1ccc(C(=O)NCN2CCC(c3cccc[n+]3[O-])CC2)cc1C(F)(F)F | 

Continued, compound first:

Row | Compound | EC50 [1] [nM] | further results
28 | COc1cccc(C)c1NC(=O)CN1CCC(c2cccc[n+]2[O-])CC1 | 340 | 
29 | CN1CCc2cccc3c2[C@H]1Cc1ccc(O)c(O)c1-3 [APOMORPHINE] |  | Efficacy [2]: 84%; EC50 [3]: 1.5 nM; Activity [4]: 91%
30 | O=C(CN1CCC(c2ccccn2)CC1)Nc1c(Cl)cc(Cl)cc1Cl | 145 | 
31 | [O-][n+]1ccccc1C1CCN(Cc2nc3ccccc3[nH]2)CC1 | 54 | Activity ([5]; filed as partial agonist): Partial agonist
32 | O=C(CN1CCC(c2cccc[n+]2[O-])CC1)Nc1ccc(F)cc1C(F)(F)F | 473 | 
33 | O=C(CN1CCC(c2cccc[n+]2[O-])CC1)Nc1cc(Cl)cc(Cl)c1 | 160 | 
34 | Cc1cc(Br)ccc1NC(=O)CN1CCC(c2cccc[n+]2[O-])CC1 | 66 | 
35 | Cc1cccc(NC(=O)CN2CCC(c3cccc(F)c3)CC2)c1 | 512 | 
36 | O=C(CN1CCC(c2cccc[n+]2[O-])CC1)Nc1ccccn1 |  | Activity [6]: inactive
37 | Cc1cccc(NC(=O)CN2CCC(c3ccccn3)CC2)c1 | 14 | half-life [7]: 42 min; Activity ([5]; filed as agonist): Agonist; Activity [4]: 75%; Ki [8]: 8 nM; bioavailability [9]: 57%; bioavailability [10]: 0%
38 | c1ccc(C2CCN(Cc3nc4ccccc4[nH]3)CC2)nc1 | 12 | 
39 | Oc1ccc(N2CCN(Cc3nc4ccccc4[nH]3)CC2)nc1 | 2.4 | Efficacy [2]: 48%; Activity ([5]; filed as partial agonist): Partial agonist; Ki [11]: > 10000 nM; Activity [12]: inactive; EC50 [3]: 5 nM; Activity [13]: inactive; Activity [14]: inactive; Activity [4]: 60%; Activity [15]: inactive; Ki [8]: 17 nM; Ki [16]: > 10000 nM; EC50 [17]: 13.7 nM; Activity [18]: inactive; Activity [19]: inactive; Efficacy [20]: 66%
40 | CCc1cccc(C)c1NC(=O)CN1CCC(c2ccccn2)CC1 | 111 | 
41 | O=C(CN1CCC(c2cccc[n+]2[O-])CC1)Nc1cccc(-c2ccccc2)c1 | 360 | 
42 | Cc1cccc(C(=O)NCN2CCC(c3nccs3)CC2)c1 | 9.8 | 
43 | Cc1cccc(NC(=O)CN2CCC(c3ncccc3C#N)CC2)c1 | 36 | 
44 | NCCc1ccc(O)c(O)c1 [DOPAMINE] |  | EC50 [3]: 2.7 nM
45 | Cc1ccc(Cl)c(NC(=O)CN2CCC(c3cccc[n+]3[O-])CC2)c1Cl | 346 | 
46 | Cc1cccc(NC(=O)CN2CCC(c3ccccc3F)CC2)c1 | 1 | 
47 | Cc1cccc(NC(=O)CN2CCC(c3ccccc3C#N)CC2)c1 | 8 | 

Row | Compound | EC50 [1] [nM] | further results
48 | O=C(CN1CCC(c2cccc[n+]2[O-])CC1)Nc1ccc(F)cc1F | 103 | 
49 | Cc1cccc(NC(=O)CN2CCC(c3cccc(O)c3)CC2)c1 | 8 | Activity ([5]; filed as partial agonist): Partial agonist
50 | Cc1cccc(NC(=O)CN2CCC(c3ccc(O)cn3)CC2)c1 | 3.8 | bioavailability [10]: 0%
51 | Cc1cccc(NC(=O)CN2CCC(c3ccccc3C)CC2)c1 | 340 | 
52 | O=C(CN1CCC(c2cccc[n+]2[O-])CC1)Nc1cccc(OC(F)(F)F)c1 | 135 | 
53 | Cc1cccc(NC(=O)CN2CCC(c3ccc(O)cc3)CC2)c1 | 70 | Activity ([5]; filed as partial agonist): Partial agonist
54 | O=C(NCN1CCC(c2cccc[n+]2[O-])CC1)c1cccs1 |  | Activity [6]: inactive
55 | O=C(CN1CCC(c2cccc[n+]2[O-])CC1)NC1CCCCC1 | 294 | Activity ([5]; filed as partial agonist): Partial agonist
56 | Cc1cccc(NC(=O)CN2CCC(c3ccccc3)CC2)c1 | 170 | 
57 | Cc1cc(C)cc(NC(=O)CN2CCC(c3cccc[n+]3[O-])CC2)c1 | 52 | 
58 | Cc1cc(NC(=O)CN2CCC(c3cccc[n+]3[O-])CC2)ccc1F | 18 | 
59 | Cc1cccc(Cl)c1NC(=O)CN1CCC(c2ccccn2)CC1 | 60 | 
60 | Cc1cccc(NC(=O)CN2CCC(c3nccs3)CC2)c1 | 1 | 
61 | COc1ccccc1C1CCN(CC(=O)Nc2cccc(C)c2)CC1 | 420 | 
62 | Cc1cc(Cl)cc(C)c1NC(=O)CN1CCC(c2ccccn2)CC1 | 240 | 
63 | Cc1cccc(NC(=O)CN2CCC(c3ccc(F)cc3)CC2)c1 |  | Activity [21]: inactive
64 | COc1ccc(C2CCN(CC(=O)Nc3cccc(C)c3)CC2)cc1 |  | Activity [21]: inactive
65 | Cc1ccc(Cl)cc1NC(=O)CN1CCC(c2cccc[n+]2[O-])CC1 | 126 | 
66 | c1ccc(N2CCN(Cc3nc4ccccc4[nH]3)CC2)nc1 |  | Activity ([5]; filed as partial agonist): Partial agonist
67 | COc1cccc(C)c1NC(=O)CN1CCC(c2ccccn2)CC1 | 40 | 
